An excerpt weighted towards active compounds, which were near 1.9% of everything screened.
LEDGF integ inh: blocks HIV-1 LEDGF/p75-dependent DNA integration | TR-FRET IN-LEDGF/p75 DNA integration, Eu/Cy5 | inhibition, % at 3.7 µM | actives 0.64% (n = 370,000) | AID 743269;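 active = inhibition above the screen-wide mean plus 3 SD, cut at about 13% in these data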;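 also: signal is the Cy5 over europium emission ratio at 671 and 618 nm; 0% = plate median of compound wells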
Rin1 Abl inh: human Rin1-Abl interaction inhibition; TR-FRET Rin1/Abl binding, biochemical; inhibition, % at 7.35 µM; actives 0.4% (n = 360,000); in the data active = inhibition above about 5%, passing the limit was not always enough
TDP2 absorb: TDP2 (human) inhibition, absorbance primary screen | O95551 | recombinant TDP2, T5PNP hydrolysis, p-nitrophenol absorbance 415 nm | inhibition, % at 12.8 µM | actives 0.34% (n = 370,000) | AID 720702;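 active = inhibition above the mean of all tested compounds plus 3 SD, set per campaign, cut at about 25% in these data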;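 also: 0% = DMSO with enzyme and 100% = buffer with substrate but no TDP2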
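Read-out basis: percent inhibition. System: recombinant human TDP2. Buffer or medium: Mg2+-containing Tris-HCl buffer, pH 7.5. Repeats: single replicate. Timing: reaction 2 h, 37 °C. Benchmarks: high control without enzyme, low control DMSO plus TDP2. Probe or stimulus: 5 mM T5PNP. Doses: 12.8 µM only. Measured by: epi absorbance of p-nitrophenol freed from T5PNP by hydrolysis.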
MBD2 DNA inh: MBD2-methylated oligo binding inhibition; actives 0.31% (n = 370,000); TR-FRET, MBD2 binding to methylated oligonucleotide; Q9UBB5; inhibition, % at 4.4 µM; in the data active = inhibition above about 13%
Target sequence (Q9UBB5 whole entry, looked up): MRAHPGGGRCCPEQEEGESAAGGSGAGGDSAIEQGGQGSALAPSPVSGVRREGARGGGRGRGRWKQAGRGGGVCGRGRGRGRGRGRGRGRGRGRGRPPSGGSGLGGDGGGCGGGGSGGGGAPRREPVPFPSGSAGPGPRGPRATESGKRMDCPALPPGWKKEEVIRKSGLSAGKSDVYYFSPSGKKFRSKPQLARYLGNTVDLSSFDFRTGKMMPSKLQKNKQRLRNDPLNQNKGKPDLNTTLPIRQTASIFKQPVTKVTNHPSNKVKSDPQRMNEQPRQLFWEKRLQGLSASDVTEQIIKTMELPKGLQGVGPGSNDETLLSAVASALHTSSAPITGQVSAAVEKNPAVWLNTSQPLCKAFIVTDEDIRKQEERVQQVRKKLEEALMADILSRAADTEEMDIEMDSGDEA
UHRF1 binding: blocks human UHRF1 binding to methylated DNA | inhibition, % at 4.4 µM | UHRF1 binding to methylated oligo, TR-FRET | Q96T88 | actives 0.75% (n = 370,000); in the data active = inhibition above about 21%;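 also: UHRF1 SRA domain binding a hemimethylated CpG hairpin DNA probe; 0% = median of test compound wells and 100% = reference inhibitor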
IN multimer act: HIV-1 integrase multimerization activation, counter-screen; shares compounds with LEDGF integ inh; TR-FRET HIV-1 integrase multimerization, biochemical; activation, % at 7.7 µM; actives 17% (n = 2,000); AID 1053131; in the data active = activation above about 8.9%
TRFRET interf: optically interferes with TR-FRET readout in LEDGF counter-screen. shares compounds with LEDGF integ inh. TR-FRET optical interference counterscreen, HIV-1 IN multimerization. inhibition, % at 7.7 µM. 2,000 tested, under 10 active. AID 1053135;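 active = inhibition above the mean over all tested compounds plus 3 SD, which no compound reached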;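 also: 0% = integrase with antibodies and DMSO and 100% = antibodies without integrase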
LEDGF integ conf: confirmation of HIV-1 LEDGF/p75-dependent integration inhibitors. shares compounds with LEDGF integ inh. TR-FRET LEDGF/p75-dependent HIV-1 integration, biochemical. inhibition, % at 3.7 µM. actives 36% (n = 2,000). AID 1053136; in the data active = inhibition above about 14%
An asterisk follows results filed as active; nt = no result given.

SMILES	LEDGF integ inh	Rin1 Abl inh	TDP2 absorb	MBD2 DNA inh	UHRF1 binding	IN multimer act	TRFRET interf	LEDGF integ conf
Cc1nc2ccccc2nc1OCC(=O)Nc1ccccc1	17*	-7	3	-1	-2	1	-4	1
Cc1ccccc1N(C(=O)c1snc(C(N)=O)c1N)C(C(=O)NCc1ccccc1)c1ccc(O)cc1 (configuration not stated)	-3	0	2	-2	-2	nt	nt	nt
Cc1ccc(S(=O)(=O)Nc2ccc(O)c(Sc3ncn[nH]3)c2)cc1	-1	3	-1	-1	3	nt	nt	nt
CCN1CCCCC(NC(=O)Cc2ccccc2)C1=O (configuration not stated)	-5	nt	0	2	1	nt	nt	nt
Cc1cccc(N2C(S)=C(C#N)C(=O)NC23CCCCC3)c1	1	0	13	-1	-1	nt	nt	nt
COc1ccc(CN(C)C(=O)CCNS(=O)(=O)c2ccccc2)c(OC)c1	23*	1	4	-4	-2	0	1	-11
O=C(COC(=O)Cc1ccsc1)NCc1ccccc1	30*	-4	1	3	1	2	-8	-1
C#CCOCCOCCOCCNc1nc(N2CCN(C(=O)CCCCCCCCCCNC(=O)Cn3cc(C[C@@H](C)O)nn3)CC2)nc(N2CCN(C(=O)CCCCCCCCCCNC(=O)[C@H](CCCCN)n3cc(CCCC(=O)O)nn3)CC2)n1	-5	6	4	2	2	nt	nt	nt
Cc1cc(=O)oc(C)c1C(=O)Nc1cccc2ccccc12	30*	-4	9	-2	-4	0	-2	-1
CNC[C@H](O)c1ccc(O)c(O)c1	18*	12	11	1	6	1	-3	0
Clc1ccc2oc(-c3ccccc3)nc2c1	19*	-1	13	2	9	6	-20	4
CC(C)C[C@H]1COc2cc(N3CCCC3)ccc2S(=O)(=O)N1C	4	nt	-10	2	2	nt	nt	nt
O=C(CCSCc1cccc(Cl)c1)NC1CCCC1	51*	-3	-2	1	1	3	-17	5
O=C(Cn1cncn1)N/N=C/c1ccc(Cl)cc1	-3	1	7	2	1	nt	nt	nt
CCOC(=O)CC[C@@]1(C(=O)OCC)C[C@@H](CC(=O)N2CCN(C(=O)c3ccco3)CC2)C(=O)N2CCCC=C21	6	nt	1	-4	-2	nt	nt	nt
CC(C)(C)NC(=O)NC(=O)COC(=O)c1c(F)cccc1Cl	-3	-1	4	4	-1	nt	nt	nt
O=S(=O)(c1ccc(Cl)s1)N1CCC(c2cn3ccccc3n2)CC1	1	nt	10	-8	0	nt	nt	nt
COc1ccc(C(CNCC(O)COc2c(C)ccc(C)c2C)N(C)C)cc1 (configuration not stated)	14*	0	-5	-6	-3	0	2	3
COC(=O)C1=C(C)N(CCCC(=O)O)C(=O)NC1c1cc2c(cc1[N+](=O)[O-])OCO2 (configuration not stated)	27*	8	1	2	14	26*	-94	48*
CCOc1ccc(NC(=O)CC(NC(C)=O)c2ccccc2)cc1S(=O)(=O)N1CCCC1 (configuration not stated)	14*	2	-10	-5	6	0	-2	-2
CC(=O)Nc1ccc(C(=O)/C=C/c2ccco2)cc1	28*	2	-2	1	9	12*	-61	35*
O=C(CSc1nnc(-c2ccco2)n1-c1ccc(Cl)cc1)Nc1cccc2ccccc12	-2	nt	-2	-1	1	nt	nt	nt
Cc1ccc(-c2nnc(Nc3ccccc3)c3ccccc23)cc1S(=O)(=O)NCC1CCCO1 (configuration not stated)	-2	-7	7	-5	0	nt	nt	nt
Cc1cccc(C(=O)NC(=S)Nc2ccc(N3CCOCC3)cc2)c1	20*	0	9	-4	2	5	-23	-7
CCOC(=O)NC(Cc1c[nH]c2ccccc12)C(=O)NCCc1ccc(S(N)(=O)=O)cc1 (configuration not stated)	1	1	5	-1	-1	nt	nt	nt
SMILES	LEDGF integ inh	Rin1 Abl inh	TDP2 absorb	MBD2 DNA inh	UHRF1 binding	IN multimer act	TRFRET interf	LEDGF integ conf
Cc1cc(CNC(=O)Cn2cc([N+](=O)[O-])cn2)c2ccccc2n1	17*	1	8	0	-2	-2	8	6
CC(COc1ccc(C#N)cc1F)CN1CCC(C(O)(c2ccccc2)c2ccccc2)CC1 (configuration not stated)	-3	nt	-4	0	0	nt	nt	nt
Oc1c(CNc2ccccc2)cc(COCc2ccccc2)c2cccnc12	-4	-2	-2	-6	-6	nt	nt	nt
Cc1ccc(N(C)c2nc(N)nc(N)c2N=O)cc1	14*	nt	8	2	6	2	-12	17*
NC(c1csc(Nc2cnccn2)n1)c1ccccc1Cl (configuration not stated)	9	-2	-4	-10	-4	nt	nt	nt
Cc1cc(C(=O)COc2cccnc2[N+](=O)[O-])c(C)n1Cc1cccs1	14*	-2	10	-1	1	2	-8	5
COc1cccc(CN2C(=O)CCC2(C)C(=O)NC2CCCC2)c1 (configuration not stated)	22*	-1	1	-2	-2	0	-2	3
COc1cc(OC)c(C(=O)O/N=C(\N)c2cccc(C)c2)cc1OC	17*	1	1	-1	-2	-1	5	-1
COc1ccc(N(C(C)C(=O)N/N=C/c2cccnc2)S(C)(=O)=O)cc1 (configuration not stated)	35*	2	9	1	1	0	-1	2
O=c1cc(N2CCN(c3cccc(C(F)(F)F)c3)CC2)[nH]c(=O)n1-c1ccccc1	2	nt	-6	-2	0	nt	nt	nt
O=C1/C(=C/c2ccco2)SC(=S)N1CC1CCCO1 (configuration not stated)	16*	-2	5	8	29*	4	-22	15*
NC(=O)CSCc1cccc(Br)c1	33*	6	9	-3	-3	0	0	5
C=CCN=C1NC(CCc2ccccc2)C(C(=O)OC)=C(C)N1Cc1cccc(C(F)(F)F)c1 (configuration not stated)	-1	nt	8	-4	-1	nt	nt	nt
Cc1ccc2nsnc2c1NC(=O)c1sc2ccccc2c1Cl	25*	-1	-1	3	2	4	-13	1
CC1=C(C(=O)N(C)C)CC(CC(=O)NC2CC2)C(=O)N1CCC1=CCCCC1 (configuration not stated)	4	-1	-3	4	0	nt	nt	nt
Cc1cccc(NC(=O)c2ccccc2SCc2ccc(F)cc2)n1	53*	4	10	-2	-4	1	-4	-7
CC(=O)c1ccc(OC2(C)CCN(Cc3ccc4c(c3)OCCO4)C2)cc1 (configuration not stated)	15*	-1	3	3	1	-3	17	-5
CCCCC(=O)Nc1ccc2c(c1)nc(CCN1CCN(C)CC1)n2C	82*	0	-9	-8	1	2	-9	3
COc1ccc(Nc2nc(OC)nc(OC)n2)cc1	2	-1	2	2	-1	nt	nt	nt
